Rows were chosen to be rich in hits. Some 3.5% of all compounds tested hit in one or more screens of this group.
RGS4 block = inhibitors of human RGS4; B-score at 10 µM; 310,000 tested, 0.45% active; AID 463165; HEK293 M3R/RGS4 inducible, Fluo-4 calcium flux; active compounds read high; triggered by carbachol at its EC20;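 active means B-score, a plate-corrected calcium signal, over three deviations above library mean, with baseline fluorescence within five deviations of library mean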;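 further: RGS4 expression induced by doxycycline in cells with stable M3 receptor; B-score is computed from the integrated fluorescence ratio over baseline after carbachol; higher B-score means a larger calcium signal and so more RGS4 inhibition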
Target sequence (P49798 whole entry, looked up): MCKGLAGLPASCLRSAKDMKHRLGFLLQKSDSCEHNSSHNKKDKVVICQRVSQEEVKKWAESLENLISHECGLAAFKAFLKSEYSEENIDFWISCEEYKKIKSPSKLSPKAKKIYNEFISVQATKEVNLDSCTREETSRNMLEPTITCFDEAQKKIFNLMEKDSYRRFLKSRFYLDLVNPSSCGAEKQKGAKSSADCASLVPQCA
MrgX1 allo act = human MrgX1 positive allosteric modulation, primary screen; MrgX1-HEK293, Fluo-4 calcium flux, FDSS; active compounds read high; B-score at 10 µM; 310,000 tested, 0.63% active; AID 588675;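 active means plate-corrected calcium response at least 3 library SD above typical, normal starting fluorescence, not activating the receptor alone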;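 further: compound read alongside a low EC10 to EC30 dose of BAM8-22 agonist; peak minus trough fluorescence over baseline measured at the second addition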
Target sequence (Q96LB2 whole entry, looked up): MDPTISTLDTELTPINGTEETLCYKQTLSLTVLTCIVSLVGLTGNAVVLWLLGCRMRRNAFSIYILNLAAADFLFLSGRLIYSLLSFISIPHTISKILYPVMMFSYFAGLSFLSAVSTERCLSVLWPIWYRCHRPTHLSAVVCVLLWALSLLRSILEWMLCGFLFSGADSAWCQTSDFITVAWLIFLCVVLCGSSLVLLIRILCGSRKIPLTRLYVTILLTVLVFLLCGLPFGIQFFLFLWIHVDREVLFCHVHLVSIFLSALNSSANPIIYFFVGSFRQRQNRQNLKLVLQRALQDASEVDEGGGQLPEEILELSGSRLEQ
MrgX1 ag = activates human MrgX1 receptor signaling | Q96LB2 | MrgX1-HEK293 cells, Fluo-4 calcium fluorescence, agonist mode; active compounds read high | B-score at 10 µM | 310,000 tested, 0.44% active | AID 588627;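 active means calcium response B-score plate-corrected fluorescence ratio at least 3 library SD, with starting fluorescence B-score inside 5 SD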
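System – MrgX1-expressing HEK293 cells · Incubation – cells plated overnight, dye loaded 0.5 h 37 °C, 0.5 h room temperature · Technique – kinetic Fluo-4 NW fluorescence of intracellular calcium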
MrgX1 antag = antagonists of human MrgX1 receptor. Q96LB2. MRGX1-HEK293 calcium flux, Fluo-4, BAM8-22 antagonism; active compounds read low. B-score at 10 µM. 310,000 tested, 1.3% active;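 active means calcium-response B-score plate-corrected more than 3 library SD below zero, starting fluorescence within 5 deviations, no agonist response on first addition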;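 further: peak minus trough fluorescence over baseline after final BAM8-22 challenge near maximal dose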
RGS4 act = potentiators or activators of RGS4 | HEK293 M3R/inducible RGS4, carbachol calcium flux Fluo4; active compounds read low | B-score at 10 µM | 310,000 tested, 0.92% active;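 active means B-score of the integrated calcium signal more than 4 SD below the library mean, with starting fluorescence not abnormally high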;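 further: negative B-score means reduced calcium response which marks RGS4 activation or potentiation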
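test system = HEK293 cells with stable M3R and inducible RGS4 | schedule = recording 10 s baseline at 1 Hz, 100 s post-agonist | technique = Fluo4-AM (2 µM) calcium-flux fluorescence, kinetic read | measure = Agonist-evoked peak-minus-minimum fluorescence over baseline, integrated ratio, B score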
MrgX1 ag confirm = human MrgX1 agonism, re-confirmation screen; activation, % at 10 µM; 600 tested, 78% active; MrgX1-HEK293, Fluo-4 calcium fluorescence, FDSS; shares compounds with MrgX1 ag;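 active means calcium signal rise, corrected for plate position, at least 3 library SD high, with starting brightness within 5 such deviations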; further: reference of the scale not given here
HEK293 Ca flux = MrgX1 antagonist counter-screen hit in parental HEK293 cells | Fluo-4 calcium fluorescence, FDSS | 4,000 tested, 2% active | shares compounds with MrgX1 antag | fluorescence ratio F(max-min)/F0 at 10 µM;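 active means duplicate-averaged calcium fluorescence ratio at least three times the standard deviation of buffer wells, a nonspecific response in parental cells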
HEK293 Ca counter = counter-screen for MrgX1 allosteric activators: effect in parental HEK293 cells; parental HEK293 calcium flux, Fluo-4 fluorescence ratio; active compounds read high; fluorescence ratio F(max-min)/F0 at 10 µM; 4,000 tested, 0.4% active; shares compounds with MrgX1 antag;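 active means calcium fluorescence ratio, averaged over duplicates, at least 3 SD of the buffer-well ratio, meaning a nonspecific response in receptor-free cells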;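 further: untransfected parental HEK293 lacking MrgX1 used as counterscreen for MrgX1 allosteric activators; fluorescence change taken during the second addition on a kinetic imager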
HEK293 Ca cntr2 = counter-screen for MrgX1 activators: effect in parental HEK293 cells; shares compounds with MrgX1 antag; Fluo-4 calcium fluorescence (FDSS); active compounds read high; fluorescence ratio F(max-min)/F0 at 10 µM; 4,000 tested, 8.7% active;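 active means calcium fluorescence ratio at least three times the spread of buffer wells, meaning a non-specific response in parental cells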
Hits are given with their value; - = inactive; . = not tested or not shown.

SMILES	RGS4 block	MrgX1 allo act	MrgX1 ag	MrgX1 antag	RGS4 act	MrgX1 ag confirm	HEK293 Ca flux	HEK293 Ca counter	HEK293 Ca cntr2
N#CC1=C(N)Oc2cc(N)ccc2C1c1ccccc1Cl (stereo not drawn)	-	-	29	-	-	-	-	-	-
Nc1nc2ccccc2n1Cc1ccc(Cl)c(Cl)c1	-	-	35.9	-	-	164.4%	-	-	-
COc1ccccc1C(=O)NC(=O)CSc1nncn1C(C)C	-	-	-	-	-	.	.	.	.
CCOC(=O)Nc1nc(C)c(C(=O)c2ccc(Cl)cc2)s1	-	-	-	-	-	.	.	.	.
C=CCN1C(=NC(=O)COc2ccc(Cl)cc2)SC2CS(=O)(=O)CC21 (stereo not drawn)	-	-	-	-	-	.	.	.	.
COC(=O)c1cc(C(=O)OC)n(Cc2ccc(C)cc2)c1C	-	-	-	-	-	.	.	.	.
COC(=O)c1ccc(Cl)cc1N(Cc1c(F)cccc1Cl)S(C)(=O)=O	-	-	71.3	-	-	290.0%	-	-	60.8
Cc1cc(-c2csc(N)n2)c(C)n1C	-	-	31	-	-	150%	-	-	-
CCCCC(=O)NC(=S)NNC(=O)c1ccc(OC)cc1	-	-	98	-	-	578%	-	-	97
Cc1ccccc1-n1c(CSC(=N)N)nc2ccccc2c1=O	-	-	43	-	-	221%	-	-	-
Cc1ccc(-c2ccc(CCC(=O)O)n2Cc2ccco2)cc1	-	-	30.5	-	-	128.6%	-	-	-
COc1cccc(-c2nnc(SCC(=O)NCc3ccc4c(c3)OCO4)n2Cc2ccco2)c1	-	-	-	-	-	.	.	.	.
CCn1cc(CNC(=O)C2CCC(=O)N(C3CCCCCC3)C2)cn1 (stereo not drawn)	-	-	-	-	-	.	.	.	.
Nc1nc2n(n1)C(=O)CC(c1ccccc1)N2 (stereo not drawn)	-	-	-	-	-	.	.	.	.
O=c1oc(-c2ccccc2Cl)nc2ccsc12	-	-	51	-	-	210%	-	-	60
Cc1ccc(C(=O)c2ccc([N+](=O)[O-])cc2)cc1	-	-	-	-	-	.	.	.	.
CCOC(=O)c1ccc(C(=S)N2CCCC2)cc1	-	.	.	.	-	.	.	.	.
CCc1ccc(CNc2ccc3c(c2)ncn3CC)cc1	-	-	30	-	-	166%	-	-	-
CCc1nc(N)nc(N)c1-c1ccc(Cl)cc1	-	-	28	-	-	-	-	-	-
COc1ccc(N=C(N)SCc2ccccn2)cc1	-	-	87	-	-	341.0%	-	-	91.7
CCn1cnc2cc(NCc3ccc(Br)cc3)ccc21	-	-	34	-	-	197%	-	-	-
Cc1ccc(S(=O)(=O)N2CCC(C(=O)N/N=C/c3ccccc3[N+](=O)[O-])CC2)cc1	-	-	-	-	-	.	.	.	.
O=C(O)c1ccccc1NS(=O)(=O)c1cccc(C(F)(F)F)c1	-	-	-	-	-	.	.	.	.
CCOC(=O)c1[nH]c2ccc(F)cc2c1NC(=O)CCN1CCOCC1	-	-	-	-	-	.	.	.	.
CCCCS(=O)(=O)Nc1ccc2c(c1)ncn2C1CCCCC1	-	-	34.9	-	-	213.6%	-	-	50.8
FC(F)(F)c1cccc(CN2CCC(c3cc(-c4cccs4)n[nH]3)CC2)c1	-	-	-	-	-	.	.	.	.
